Compound activity (PubChem BioAssay)
A selection: hits, their analogues and other compounds. The true share with any hit is near 2.6%.
OX1R antag-1 = OX1R (human) antagonism; O43613; OX1R-expressing cells, FRET antagonist read-out; inhibition, % at 6.6 µM; 330,000 tested, 1.8% active; in the data active = inhibition mostly above about 38%, no sharp cut-off; inactive = mostly below about 40%
Target sequence (O43613 whole entry, looked up): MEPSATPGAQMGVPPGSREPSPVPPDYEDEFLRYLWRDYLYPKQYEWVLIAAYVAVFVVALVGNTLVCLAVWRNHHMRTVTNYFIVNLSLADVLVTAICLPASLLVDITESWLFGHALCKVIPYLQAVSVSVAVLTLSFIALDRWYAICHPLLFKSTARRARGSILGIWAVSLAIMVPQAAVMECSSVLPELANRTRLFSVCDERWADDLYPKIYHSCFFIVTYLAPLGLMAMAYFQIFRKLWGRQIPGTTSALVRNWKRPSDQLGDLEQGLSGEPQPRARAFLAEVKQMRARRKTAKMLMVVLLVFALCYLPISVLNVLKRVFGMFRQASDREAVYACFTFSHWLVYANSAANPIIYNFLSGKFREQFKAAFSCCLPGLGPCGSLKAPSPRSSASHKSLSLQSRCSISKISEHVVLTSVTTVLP
OXTR potentiator = potentiators of human oxytocin receptor; P30559; CHO-OTR cells, Fluo-8 calcium fluorescence, potentiator mode; 0% = oxytocin EC15, 100% = EC100; activation, % at 3 µM; 320,000 tested, 0.061% active; AID 2445;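 active = activation above that plate's cutoff, the mean activation of tested compounds plus 3 SD, cut at about 6.6% in these data, passing the limit was not always enough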
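Assay system: CHO cell line stably expressing human OTR | Also added: Oxytocin at about EC15, sub-maximal agonist stimulus | Times: Compound 6 min at room temperature before oxytocin, 100 s read | Measured by: Fluo-8 intracellular calcium fluorescence, ex 470-495, em 515-575 nm | Controls: EC15 oxytocin alone as 0%, 75 nM oxytocin as 100%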
OX1R antag-2 = human HCRTR1 antagonism; O43613; CHO/OX1R cells, Fluo-8 calcium fluorescence, orexin A; inhibition, % at 5 µM; 330,000 tested, 0.43% active; AID 434989;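 active = inhibition above its plate's threshold, mean inhibition of all tested compounds on the plate plus 3 SD, cut at about 37% in these data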
CHO parental Ca = counter-screen for OX1R antagonists: effect in parental CHO cells; parental CHO-K1, ATP-induced calcium, Fluo-8 fluorescence; inhibition, % at 5.6 µM; 330,000 tested, 0.63% active;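 active = inhibition above that plate's mean sample inhibition plus 3 SD, cut at about 26% in these data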
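Material – parental CHO cells · Reagent – ATP stimulus · Compound – single nominal dose of 5.6 µM per compound · Detection – Fluo-8 fluorescence · Read-out basis – percent inhibition of calcium signal · Controls – ATP-challenged DMSO wells low, unchallenged DMSO wells high · Repeats – no replicates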
OXTR agonist = activates the human oxytocin receptor; P30559; CHO-OTR cells, Fluo-8 calcium fluorescence; normalized: DMSO 0%, oxytocin 100%; activation, % at 3 µM; 320,000 tested, 0.32% active;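 active = activation above the mean of all tested compounds plus 3 SD, cutoff set per screening run, cut at about 20% in these data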;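 note: peak over basal fluorescence ratio from a 100 s FLIPR kinetic read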
V1R ag counter = counter-screen for oxytocin receptor agonists: human V1a receptor agonists; P37288; CHO-V1R cells, Fluo-8 calcium fluorescence, agonist mode; 0% DMSO, 100% 3 nM vasopressin; activation, % at 3 µM; 320,000 tested, 0.25% active; AID 2797;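 active = activation above the mean activation of all tested compounds plus 3 SD, per screening run, cut at about 20% in these data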;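 note: signal is peak over basal fluorescence ratio across a 100 second FLIPR read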
OX1R HTRF conf = OX1R (human) antagonism, HTRF confirmed; inhibition, % at 6.6 µM; shares compounds with OX1R antag-1; OX1R-expressing cells, HTRF antagonist assay; 1,800 tested, 49% active; in the data active = inhibition above about 55%;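 note: CHO cells expressing OX1R stimulated with orexin A at about EC80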
CHO-K1 HTRF = signal in parental CHO-K1 cells, OX1R antagonist counter-screen | shares compounds with OX1R antag-1 | HTRF counterscreen | inhibition, % at 6.6 µM | 1,800 tested, 48% active; in the data active = inhibition above about 17%
Of the large screens only hits and unclear results are named; the others gave an inactive call (follow-up assays come after a bar, where shown).

CC(C)(C)OC(=O)C[C@H]1C/C=C\C[C@H](CC(=O)N(CCO)Cc2ccccc2)C(=O)N2CCC[C@H]2COC1=O	none
CCc1cccc(C)c1NC(=O)CN(C)S(=O)(=O)c1ccc(-c2ccc(=O)[nH]n2)s1	none
C[C@]12CCC[C@H](O1)c1c(cc3c(c1O)C(=O)c1c(O)cc(O)cc1C3=O)O2	none
C/C(=N\OCc1nc2ccccc2c(=O)n1/N=C/c1cc([N+](=O)[O-])ccc1O)c1ccccc1	none
COc1ccccc1N(CC(=O)NCCSc1ccccc1)S(=O)(=O)c1ccccc1	OX1R antag-1 81 | OX1R HTRF conf 60 | CHO-K1 HTRF inactive
O=c1c2sc(-c3ccccc3)cc2nc2n1CCCCC2	none
COc1ccc(C(=O)c2ccccc2)c2c(O)ccc(C(=O)c3ccccc3)c12	OX1R antag-1 104 | OX1R HTRF conf 60 | CHO-K1 HTRF inactive
COc1cccc2cc(C(=O)NCc3ccccn3)c(=O)oc12	OX1R antag-1 116 | OX1R HTRF conf inactive | CHO-K1 HTRF 34
N#CCSc1nc(-c2ccccc2)nc2ccccc12	OX1R antag-1 94 | OX1R HTRF conf 89 | CHO-K1 HTRF inactive
Cc1ccc2nc3c(cc(C(=O)NCc4ccco4)c(=N)n3C3CCCC3)c(=O)n2c1	none
O=C(CNC(=O)c1ccccc1)N=Nc1c(O)[nH]c2ccc(Br)cc12	none
CC(C)(C)c1ccc(S(=O)(=O)/N=C2\C=C(NS(=O)(=O)c3ccccc3)C(=O)c3ccccc32)cc1	OX1R antag-1 88.1 | OX1R HTRF conf inactive | CHO-K1 HTRF inactive
CCOC(=O)c1sc(NC(=O)c2ccco2)nc1C	none
O=C(CN1C(=O)S/C(=C/c2cccs2)C1=O)N1CCOCC1	OX1R antag-1 86.0 | OX1R HTRF conf inactive | CHO-K1 HTRF 28.7
Cc1nn(CC(=O)Nc2ccc(N3CCOCC3)cc2)c(C)c1Cl	none
COCCCNC(=O)CN1C(=O)/C(=C\c2ccc(C)cc2)Sc2ccccc21	OX1R antag-1 78 | OX1R HTRF conf inactive | CHO-K1 HTRF inactive
CC(C)OCCCNC(=O)c1ccc2c(c1)S(=O)(=O)c1ccccc1C2=O	OX1R antag-1 85.2 | OX1R HTRF conf inactive | CHO-K1 HTRF 41.0
O=C1/C(=C/c2ccc(Cl)cc2)NC(=S)N1Cc1cccnc1	none
O=[N+]([O-])c1cccc(-c2ccc3nnc(SCc4ccccn4)n3n2)c1	OX1R antag-1 77.0 | OX1R HTRF conf inactive | CHO-K1 HTRF 35.6
COC(=O)c1sc(NC(=O)c2ccc([N+](=O)[O-])o2)c(C#N)c1C	OX1R antag-1 91.5 | OX1R HTRF conf 64.0 | CHO-K1 HTRF 29.6
CCOC(=O)c1nc(C)nc(Sc2n[nH]c(-c3ccccc3)n2)c1C	none
O=C(NCc1ccco1)C(c1ccncc1)N(C(=O)Cn1nnc2ccccc21)c1ccccc1F (stereo not given)	none
CCCCN(C(=O)CSc1nnc(-c2ccccc2)o1)c1c(N)n(CCC)c(=O)[nH]c1=O	none
COc1ccc(-c2noc(CCC(=O)NCCc3ccccc3)n2)cc1	none
CCOC(=O)Cn1nnc(-c2ccc([N+](=O)[O-])cc2)n1	OX1R antag-1 96 | OX1R HTRF conf inactive | CHO-K1 HTRF 32
CCOC(=O)c1c(C)[nH]c(C(=O)OCC(=O)Nc2sccc2C(N)=O)c1C	OX1R antag-1 99.2 | OX1R HTRF conf 63.9 | CHO-K1 HTRF inactive
O=C(Nc1ccc2nn(-c3ccccc3)nc2c1)c1ccco1	OX1R antag-1 94.7 | OX1R HTRF conf 70.7 | CHO-K1 HTRF inactive
Cc1sc2ncnc(N/N=C/c3cccc(O)c3)c2c1C	none
O=C(N/N=C/c1cccn1-c1cccc(C(=O)O)c1)Nc1ccccc1	none
Clc1cccc(/C=N\Nc2nccs2)c1	OX1R antag-1 81.8 | OX1R HTRF conf inactive | CHO-K1 HTRF inactive
COc1ccccc1C(=O)COC(=O)CNS(=O)(=O)c1ccc(C)c(C)c1	none
O=C(NCC1CCCO1)c1cccc(S(=O)(=O)N2CCOCC2)c1 (stereo not given)	none
O=C1CCC(C(=O)NCCN2C(=O)S/C(=C\c3cccnc3)C2=O)=NN1	OX1R antag-1 105.9 | OX1R HTRF conf inactive | CHO-K1 HTRF 58.6
CC/C(C)=N/NC(=O)c1[nH]c2ccc(C)cc2c1-c1ccccc1	OX1R antag-1 92.9 | OX1R HTRF conf inactive | CHO-K1 HTRF inactive
Cc1cc(O)ccc1NC(=O)CCN1C(=O)c2ccc([N+](=O)[O-])cc2C1=O	OX1R antag-1 151 | OX1R HTRF conf 69 | CHO-K1 HTRF 74
CCOc1ccccc1NC(=O)CCN(c1ccc(C)cc1)S(=O)(=O)c1ccccc1	none
COC(=O)c1ccc(SCC(=O)NCc2ccccc2)c([N+](=O)[O-])c1	none
Cc1cccn2c(=O)c3cc(C(=O)NC(C)C)c(=N)n(Cc4ccncc4)c3nc12	OX1R antag-1 83.6 | OX1R HTRF conf inactive | CHO-K1 HTRF 56.8
COCC(=O)N1CCN(c2ccc([N+](=O)[O-])cc2)CC1	OX1R antag-1 160 | OX1R HTRF conf inactive | CHO-K1 HTRF 41
CC(C)(C)c1ccc(-c2nnc(SC3CCOC3=O)n2Cc2ccccc2)cc1 (stereo not given)	OX1R antag-1 84.2 | OX1R HTRF conf inactive | CHO-K1 HTRF inactive
Cc1cc(C)n(C(=O)/C(C#N)=C/N(C)C)n1	none
Cc1ccc(C(=O)N/C(=C/c2ccc(-c3cccc([N+](=O)[O-])c3)o2)C(=O)NC(C)(C)C)cc1	OX1R antag-1 84.8 | OX1R HTRF conf 69.4 | CHO-K1 HTRF inactive
COc1cccc(-c2nc3ccc(C(=O)NC(C)Cc4cccnc4)cc3o2)c1 (stereo not given)	none
Cc1ccc(SC/C(O)=C(\C#N)c2nc3ccccc3s2)cc1	none
O=C(Cc1coc2ccc3ccccc3c12)NCc1ccccc1	none
CC(=O)NC(c1cccs1)c1cc(Cl)c2ccccc2c1O (stereo not given)	none
COc1ccc([N+](=O)[O-])cc1NC(=O)C1CCCN1S(=O)(=O)c1cccs1 (stereo not given)	none
CC1CN(C(=O)/C=C/c2ccc([N+](=O)[O-])s2)CC(C)O1 (stereo not given)	OX1R antag-1 126.0 | OX1R HTRF conf 64.5 | CHO-K1 HTRF 74.6
Cc1ccccc1NC(=O)Cc1nc(CSc2nnc(-c3ccc4c(c3)OCO4)o2)cs1	none
O=C(Nc1ccc2nc3ccccc3nc2c1)c1ccccc1	OX1R antag-1 86.2 | OX1R HTRF conf 92.7 | CHO-K1 HTRF inactive
CN(CC(=O)Nc1ccccc1Cl)CC(=O)N(C)c1c(N)n(Cc2ccccc2)c(=O)[nH]c1=O	none
